ChEMBL document CHEMBL5058577, “EUbOPEN Chemogenomics Library 2 (Multiplex)” (2022)

Test system: U2OS
Experiment: Multiplex assay against U2OS
Assay type: toxicity, cell-based
Conditions: human
In short: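 Compound was added to live cells that had been stained at seeding with Hoechst33342, BioTracker Green Microtubule Cytoskeleton Dye, MitoTracker Red and Annexin V Alexa Fluor 680, and imaging followed on a CQ1 microscope at 37°C and 5% CO2. CellPathfinder machine-learning gating divided cells into Hoechst high-intensity objects or normal cells, normal cells into healthy, pyknosed or fragmented nuclei, and pyknosed cells into mitotic or apoptotic. Tubulin, mitochondrial-mass and membrane-permeability phenotypes are per cents of healthy-nucleus cells.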

[1] = 12 h, 1 µM, compound concentration 1 uM, replicate 1
[2] = 12 h, 1 µM, compound concentration 1 uM, replicate 2
[3] = 12 h, 10 µM, compound concentration 10 uM, replicate 1
[4] = 12 h, 10 µM, compound concentration 10 uM, replicate 2
[5] = 24 h, 1 µM, compound concentration 1 uM, replicate 1
[6] = 24 h, 1 µM, compound concentration 1 uM, replicate 2
[7] = 24 h, 10 µM, compound concentration 10 uM, replicate 1
[8] = 24 h, 10 µM, compound concentration 10 uM, replicate 2
[9] = 48 h, 1 µM, compound concentration 1 uM, replicate 1
[10] = 48 h, 1 µM, compound concentration 1 uM, replicate 2
[11] = 48 h, 10 µM, compound concentration 10 uM, replicate 1
[12] = 48 h, 10 µM, compound concentration 10 uM, replicate 2

CC(C)(O)C(=O)N1CCN(c2ccc(C(F)(F)F)c(C3=C(c4c[nH]c5ccccc45)C(=O)NC3=O)c2)CC1
Population Apoptotic (%) [1]: 88%
Population Fragmented Nuclei (%) [1]: 29%
Population Healthy Nuclei (%) [1]: 63%
Population Hoechst High Intensity Objects (%) [1]: 3%
Population Membrane Permeable-Phenotype (%) [1]: 5%
Population Mitochondria Different-Phenotype (%) [1]: 2%
Population Mitotic Cells (%) [1]: 11%
Population Normal (%) [1]: 96%
Population Pyknosed Nuclei (%) [1]: 7%
Population Tubulin-Different-Phenotype (%) [1]: 3%
Total Cell Count [1]: 238
Population Apoptotic (%) [2]: 92%
Population Fragmented Nuclei (%) [2]: 14%
Population Healthy Nuclei (%) [2]: 75%
Population Hoechst High Intensity Objects (%) [2]: 1%
Population Membrane Permeable-Phenotype (%) [2]: 4%
Population Mitochondria Different-Phenotype (%) [2]: 4%
Population Mitotic Cells (%) [2]: 7%
Population Normal (%) [2]: 98%
Population Pyknosed Nuclei (%) [2]: 9%
Total Cell Count [2]: 134
Population Apoptotic (%) [3]: 76%
Population Fragmented Nuclei (%) [3]: 37%
Population Healthy Nuclei (%) [3]: 46%
Population Hoechst High Intensity Objects (%) [3]: 6%
Population Membrane Permeable-Phenotype (%) [3]: 39%
Population Mitochondria Different-Phenotype (%) [3]: 23%
Population Mitotic Cells (%) [3]: 24%
Population Normal (%) [3]: 93%
Population Pyknosed Nuclei (%) [3]: 16%
Population Tubulin-Different-Phenotype (%) [3]: 30%
Total Cell Count [3]: 166
Population Apoptotic (%) [4]: 50%
Population Fragmented Nuclei (%) [4]: 6%
Population Healthy Nuclei (%) [4]: 77%
Population Hoechst High Intensity Objects (%) [4]: 1%
Population Membrane Permeable-Phenotype (%) [4]: 14%
Population Mitochondria Different-Phenotype (%) [4]: 14%
Population Mitotic Cells (%) [4]: 50%
Population Normal (%) [4]: 98%
Population Tubulin-Different-Phenotype (%) [4]: 15%
Total Cell Count [4]: 148
Population Apoptotic (%) [5]: 89%
Population Fragmented Nuclei (%) [5]: 27%
Population Healthy Nuclei (%) [5]: 61%
Population Hoechst High Intensity Objects (%) [5]: 3%
Population Membrane Permeable-Phenotype (%) [5]: 7%
Population Mitochondria Different-Phenotype (%) [5]: 3%
Population Mitotic Cells (%) [5]: 10%
Population Normal (%) [5]: 96%
Population Pyknosed Nuclei (%) [5]: 11%
Population Tubulin-Different-Phenotype (%) [5]: 5%
Total Cell Count [5]: 263
Population Apoptotic (%) [6]: 82%
Population Fragmented Nuclei (%) [6]: 22%
Population Healthy Nuclei (%) [6]: 67%
Population Hoechst High Intensity Objects (%) [6]: 0%
Population Membrane Permeable-Phenotype (%) [6]: 4%
Population Mitochondria Different-Phenotype (%) [6]: 2%
Population Mitotic Cells (%) [6]: 17%
Population Normal (%) [6]: 100%
Population Pyknosed Nuclei (%) [6]: 9%
Population Tubulin-Different-Phenotype (%) [6]: 2%
Total Cell Count [6]: 172
Population Apoptotic (%) [7]: 87%
Population Fragmented Nuclei (%) [7]: 48%
Population Healthy Nuclei (%) [7]: 27%
Population Hoechst High Intensity Objects (%) [7]: 6%
Population Membrane Permeable-Phenotype (%) [7]: 11%
Population Mitochondria Different-Phenotype (%) [7]: 34%
Population Mitotic Cells (%) [7]: 12%
Population Normal (%) [7]: 93%
Population Pyknosed Nuclei (%) [7]: 24%
Population Tubulin-Different-Phenotype (%) [7]: 15%
Total Cell Count [7]: 172
Population Apoptotic (%) [8]: 70%
Population Fragmented Nuclei (%) [8]: 16%
Population Healthy Nuclei (%) [8]: 53%
Population Hoechst High Intensity Objects (%) [8]: 2%
Population Membrane Permeable-Phenotype (%) [8]: 15%
Population Mitochondria Different-Phenotype (%) [8]: 24%
Population Mitotic Cells (%) [8]: 29%
Population Normal (%) [8]: 97%
Population Pyknosed Nuclei (%) [8]: 29%
Population Tubulin-Different-Phenotype (%) [8]: 11%
Total Cell Count [8]: 152
Population Apoptotic (%) [9]: 95%
Population Fragmented Nuclei (%) [9]: 21%
Population Healthy Nuclei (%) [9]: 65%
Population Hoechst High Intensity Objects (%) [9]: 3%
Population Membrane Permeable-Phenotype (%) [9]: 6%
Population Mitochondria Different-Phenotype (%) [9]: 4%
Population Mitotic Cells (%) [9]: 4%
Population Normal (%) [9]: 96%
Population Pyknosed Nuclei (%) [9]: 12%
Population Tubulin-Different-Phenotype (%) [9]: 5%
Total Cell Count [9]: 377
Population Apoptotic (%) [10]: 85%
Population Fragmented Nuclei (%) [10]: 17%
Population Healthy Nuclei (%) [10]: 73%
Population Hoechst High Intensity Objects (%) [10]: 1%
Population Membrane Permeable-Phenotype (%) [10]: 7%
Population Mitochondria Different-Phenotype (%) [10]: 3%
Population Mitotic Cells (%) [10]: 14%
Population Normal (%) [10]: 98%
Population Pyknosed Nuclei (%) [10]: 9%
Population Tubulin-Different-Phenotype (%) [10]: 2%
Total Cell Count [10]: 233
Population Apoptotic (%) [11]: 95%
Population Fragmented Nuclei (%) [11]: 57%
Population Healthy Nuclei (%) [11]: 11%
Population Hoechst High Intensity Objects (%) [11]: 14%
Population Membrane Permeable-Phenotype (%) [11]: 27%
Population Mitochondria Different-Phenotype (%) [11]: 16%
Population Mitotic Cells (%) [11]: 4%
Population Normal (%) [11]: 85%
Population Pyknosed Nuclei (%) [11]: 30%
Population Tubulin-Different-Phenotype (%) [11]: 11%
Total Cell Count [11]: 177
Population Apoptotic (%) [12]: 96%
Population Fragmented Nuclei (%) [12]: 31%
Population Healthy Nuclei (%) [12]: 27%
Population Hoechst High Intensity Objects (%) [12]: 7%
Population Membrane Permeable-Phenotype (%) [12]: 17%
Population Mitochondria Different-Phenotype (%) [12]: 14%
Population Mitotic Cells (%) [12]: 3%
Population Normal (%) [12]: 92%
Population Pyknosed Nuclei (%) [12]: 41%
Population Tubulin-Different-Phenotype (%) [12]: 17%
Total Cell Count [12]: 163
